Measurements published in ChEMBL document CHEMBL1132715, “Comparative molecular field analysis of hydantoin binding to the neuronal voltage-dependent sodium channel” (J Med Chem, 1999).

Key:
[1] = Partition coefficient (logP); type: physicochemical; conditions: octanol/water
[2] = molecular target: Sodium channel alpha subunits; brain (Types I, II, III) (Rattus norvegicus, UniProt P04775+P04774+P08104); experiment: In vitro inhibition of Voltage-gated sodium channel by the displacement of [3H]batrachotoxin A 20-alpha-benzoate in rat brain cerebral cortex synaptoneurosomes; type: tissue-based
In short: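 Rat cerebral cortex gray matter synaptoneurosomes (~1 mg protein), washed in HEPES/choline chloride buffer pH 7.4 and stored at –70 °C. […] Filtration read-out; nonspecific binding taken with 300 μM veratridine. Points run in triplicate; IC50 by Probit analysis, using only 10–90% inhibition.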

Compound | logP ([1]; read-out: logP) | IC50 [2] [µM] | logP [1]
O=C1NC(=O)C(c2ccccc2)(C2CCCCC2)N1 (stereo unspecified) | 2.96 | 58 | –
CCCCC1(c2cccc(C)c2)NC(=O)NC1=O (stereo unspecified) | 2.96 | – | –
CCCCC1(c2ccc(C)cc2)NC(=O)NC1=O (stereo unspecified) | 2.96 | – | –
CCCCC1(c2ccccc2C)NC(=O)NC1=O (stereo in doubt; 14a) | 2.96 | – | –
CCCCCCC1(c2ccccc2)NC(=O)NC1=O (stereo unspecified) | 3.4 | 13 | –
O=C1NC(=O)C2(CCCCCc3ccccc32)N1 (stereo unspecified) | 2.46 | – | –
NC(=O)N1c2ccccc2C=Cc2ccccc21 [CARBAMAZEPINE] | 2.13 | – | –
O=C1NC(=O)C2(CCCCc3ccccc32)N1 (stereo unspecified) | 1.96 | – | –
O=C1NC(=O)C2(CCc3ccccc32)N1 (stereo unspecified) | 0.96 | – | –
CCN1C(=O)NC(=O)C1(C)c1ccccc1 (stereo unspecified) | 2.02 | – | –
CCCCC1(c2ccccc2C)NC(=O)NC1=O (stereo in doubt; 14b) | – | – | 2.96
O=C1NC(=O)C2(CCCc3ccccc32)N1 (stereo unspecified) | 1.46 | – | –
CCCCCCCCCC1(c2ccccc2)NC(=O)NC1=O (stereo unspecified) | 4.96 | 5 | –
CCCCCCCC1(c2ccccc2)NC(=O)NC1=O (stereo unspecified) | 3.96 | 5 | –
CC12C(=O)NC(=O)N1CCc1ccccc12 (stereo unspecified) | 1.52 | – | –
CCCCCCCC(O)(C(N)=O)c1ccccc1 (stereo unspecified) | 3.7 | 9 | –
